Results published in ChEMBL document CHEMBL4433221, “Novel Sustainable-by-Design HDAC Inhibitors for the Treatment of Alzheimer's Disease” (ACS Med Chem Lett, 2019).
The source made the active and inactive calls. The rule behind the calls is not given here.

Assays:
N9 = experiment: Immunomodulatory activity in mouse N9 cells assessed as reduction in LPS-induced iNOS expression at 5 to 25 uM incubated for 24 hrs by Western blot analysis; type: functional, cell-based
Summary of the method: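 N9 mouse microglial cells stimulated with LPS (100 ng/mL) and treated at 5 and 25 μM. iNOS and MRC1 levels were read by Western blot with GAPDH as loading control. Densitometry is expressed as percentage of LPS-only cells, as mean ± SE of three independent experiments.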

Histone deacetylase 1 = Histone deacetylase 1 (Homo sapiens, UniProt Q13547); experiment: Inhibition of human recombinant HDAC1 using fluorogenic peptide p53 residues 379-382 (RHKK(Ac)AMC) as residues at 10 uM by fluorescence method
Sequence of Histone deacetylase 1 (Q13547 whole entry, the tested form may be a part, canonical isoform): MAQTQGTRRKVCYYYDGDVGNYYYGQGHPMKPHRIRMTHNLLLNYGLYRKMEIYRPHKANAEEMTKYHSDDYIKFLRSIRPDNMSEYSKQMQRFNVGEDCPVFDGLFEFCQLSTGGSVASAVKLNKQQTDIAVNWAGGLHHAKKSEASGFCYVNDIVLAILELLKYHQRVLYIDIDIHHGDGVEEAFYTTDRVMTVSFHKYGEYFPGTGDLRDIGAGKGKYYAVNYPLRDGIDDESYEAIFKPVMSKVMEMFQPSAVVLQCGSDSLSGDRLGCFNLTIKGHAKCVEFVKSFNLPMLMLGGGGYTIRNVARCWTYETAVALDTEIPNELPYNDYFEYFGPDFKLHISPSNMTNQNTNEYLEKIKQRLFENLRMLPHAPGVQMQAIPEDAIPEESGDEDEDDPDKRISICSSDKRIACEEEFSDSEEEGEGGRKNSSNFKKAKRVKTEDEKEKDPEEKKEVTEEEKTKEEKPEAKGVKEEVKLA
Summary of the method: (§1)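 Selectivity profile across HDAC isoforms 1–11 at a single concentration of 10 μM, run in duplicate.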

[1] = target: T1, Polyamine deacetylase HDAC10 (Homo sapiens) (UniProt Q969S8); experiment: Inhibition of human recombinant HDAC10 using fluorogenic peptide p53 residues 379-382 (RHKK(Ac)AMC) as residues at 10 uM by fluorescence method; summary of the method: as §1
T1 sequence (whole entry): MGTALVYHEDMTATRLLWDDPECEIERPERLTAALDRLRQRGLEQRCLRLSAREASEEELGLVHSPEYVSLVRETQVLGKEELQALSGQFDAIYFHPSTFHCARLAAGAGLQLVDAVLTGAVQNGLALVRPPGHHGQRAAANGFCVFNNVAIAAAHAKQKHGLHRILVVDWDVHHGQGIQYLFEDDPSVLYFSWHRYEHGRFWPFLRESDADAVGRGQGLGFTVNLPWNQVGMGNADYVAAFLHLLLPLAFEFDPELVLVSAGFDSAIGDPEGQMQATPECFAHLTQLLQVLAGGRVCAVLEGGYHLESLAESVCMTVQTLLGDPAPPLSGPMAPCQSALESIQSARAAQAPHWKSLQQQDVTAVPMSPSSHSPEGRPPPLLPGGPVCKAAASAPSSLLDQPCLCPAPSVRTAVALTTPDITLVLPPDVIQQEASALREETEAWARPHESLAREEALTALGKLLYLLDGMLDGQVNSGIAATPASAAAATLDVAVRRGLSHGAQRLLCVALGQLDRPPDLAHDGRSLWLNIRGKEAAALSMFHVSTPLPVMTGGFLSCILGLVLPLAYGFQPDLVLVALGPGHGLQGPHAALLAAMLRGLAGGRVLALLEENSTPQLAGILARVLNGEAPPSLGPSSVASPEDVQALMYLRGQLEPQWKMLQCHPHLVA

[2] = target: T2, Histone deacetylase 7 (Homo sapiens) (UniProt Q8WUI4); experiment: Inhibition of human recombinant HDAC7 using fluorogenic trifluoroacetyl lysine as substrate at 10 uM by fluorescence method; summary of the method: as §1
T2 sequence (whole entry): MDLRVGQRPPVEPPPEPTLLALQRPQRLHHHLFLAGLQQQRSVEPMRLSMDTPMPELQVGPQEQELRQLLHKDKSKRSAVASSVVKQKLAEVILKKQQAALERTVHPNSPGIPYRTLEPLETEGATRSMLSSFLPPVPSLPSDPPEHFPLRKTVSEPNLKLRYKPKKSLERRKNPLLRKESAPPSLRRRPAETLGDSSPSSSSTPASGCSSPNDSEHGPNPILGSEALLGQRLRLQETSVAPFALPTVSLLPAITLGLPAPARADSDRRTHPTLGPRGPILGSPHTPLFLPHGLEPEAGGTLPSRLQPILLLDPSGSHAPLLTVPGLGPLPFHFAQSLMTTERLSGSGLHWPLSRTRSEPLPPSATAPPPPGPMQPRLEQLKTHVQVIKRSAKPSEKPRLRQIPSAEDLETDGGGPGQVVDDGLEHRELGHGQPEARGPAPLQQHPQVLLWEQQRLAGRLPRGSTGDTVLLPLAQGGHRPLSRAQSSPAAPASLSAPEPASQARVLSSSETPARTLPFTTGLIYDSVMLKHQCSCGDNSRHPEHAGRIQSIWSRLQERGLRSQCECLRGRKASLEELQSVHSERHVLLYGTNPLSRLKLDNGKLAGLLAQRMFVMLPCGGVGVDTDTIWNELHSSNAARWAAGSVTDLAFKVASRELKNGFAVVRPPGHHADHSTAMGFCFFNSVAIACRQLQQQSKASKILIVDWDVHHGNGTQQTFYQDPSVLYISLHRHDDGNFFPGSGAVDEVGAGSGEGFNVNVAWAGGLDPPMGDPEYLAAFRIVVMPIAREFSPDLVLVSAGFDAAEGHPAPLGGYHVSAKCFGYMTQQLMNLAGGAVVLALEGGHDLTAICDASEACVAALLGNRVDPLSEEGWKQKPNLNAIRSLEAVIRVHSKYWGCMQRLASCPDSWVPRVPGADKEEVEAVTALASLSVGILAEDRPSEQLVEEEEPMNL

[3] = target: T3, Histone deacetylase 11 (Homo sapiens) (UniProt Q96DB2); experiment: Inhibition of human recombinant HDAC11 using fluorogenic trifluoroacetyl lysine as substrate at 10 uM by fluorescence method; summary of the method: as §1
T3 sequence (whole entry): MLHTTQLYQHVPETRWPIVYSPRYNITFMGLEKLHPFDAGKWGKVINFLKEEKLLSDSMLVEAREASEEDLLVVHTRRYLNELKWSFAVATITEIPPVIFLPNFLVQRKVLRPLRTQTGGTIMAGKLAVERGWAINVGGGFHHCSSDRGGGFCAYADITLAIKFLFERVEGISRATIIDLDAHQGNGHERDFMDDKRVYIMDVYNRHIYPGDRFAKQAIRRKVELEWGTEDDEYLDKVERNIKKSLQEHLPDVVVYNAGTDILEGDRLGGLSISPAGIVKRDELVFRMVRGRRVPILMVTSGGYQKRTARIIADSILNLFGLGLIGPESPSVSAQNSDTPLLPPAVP

[4] = target: Histone deacetylase (Mus musculus) (UniProt Q8VH37+Q9Z2V6+Q9Z2V5+O09106+Q8C2B3+P70288+O88895+Q91WA3+Q99N13+Q6NZM9+Q6P3E7); settings: at 5 to 25 µM
[5] = target: T4, Histone deacetylase 8 (Homo sapiens) (UniProt Q9BY41); experiment: Inhibition of human recombinant HDAC8 using fluorogenic peptide p53 residues 379-382 (RHK(Ac)K(Ac)AMC) as residues at 10 uM by fluorescence method; summary of the method: as §1
T4 sequence (whole entry): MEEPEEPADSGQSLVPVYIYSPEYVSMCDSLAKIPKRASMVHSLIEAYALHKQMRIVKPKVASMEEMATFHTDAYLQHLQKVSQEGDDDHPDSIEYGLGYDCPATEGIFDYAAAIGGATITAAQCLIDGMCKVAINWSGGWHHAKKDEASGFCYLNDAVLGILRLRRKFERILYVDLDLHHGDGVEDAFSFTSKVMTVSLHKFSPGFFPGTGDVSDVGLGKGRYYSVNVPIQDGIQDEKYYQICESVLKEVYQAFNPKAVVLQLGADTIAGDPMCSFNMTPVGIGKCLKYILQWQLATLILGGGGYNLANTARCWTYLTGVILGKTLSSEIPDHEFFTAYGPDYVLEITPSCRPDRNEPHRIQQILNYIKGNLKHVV

inhibition (Histone deacetylase 1) | inhibition [1] | inhibition [2] | inhibition [3] | inhibition [4] | inhibition [5] | SMILES | Activity (N9)
Active | inactive | inactive | inactive | Active | inactive | COC(=O)c1c(CCCCCCCC(=O)NO)cccc1OC | Active
Active | inactive | inactive | inactive | Active | inactive | COc1cccc(CCCCCCCC(=O)NO)c1 | Active
